Active and inactive are the calls of the source. The rule behind the calls is not given here.
Legend:
Mus musculus [1] = species: Mus musculus; experiment: Antihypersensitivity activity against TNCB-induced acute contact hypersensitivity in BALB/c mouse ear assessed as inhibition of neutrophil infiltration by measuring MPO activity at 0.5 mg/ear measured after 24 hrs relative to control; format: functional
Procedure, shortened: (§1)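 Female BALB/c mice were challenged on both ears with 10 μL 1% TNCB in acetone. Test compounds (0.5 mg/ear in EtOH–H2O 8:2) or dexamethasone (0.025 mg/ear in acetone) were applied topically at 30 min, 24 h and 48 h. Ear tissue was taken at 24 or 72 h and homogenized in phosphate buffer with 0.5% HTAB. MPO was read by TMB/H2O2, 3 min at 37 °C, A630. n ≥5 ear samples.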

Mus musculus [2] = experiment: Antihypersensitivity activity against TNCB-induced atopic dermatitis in BALB/c mouse ear assessed as inhibition of ear thickness at 0.5 mg/ear applied topically three times per week 30 min TNCB post challenge measured on day 7 onwards; format: functional
Procedure, shortened: (§2)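 BALB/c mice sensitized with 10 μL 0.3% TNCB in acetone on both inner ears at day −7, then re-challenged at the same site three times per week over days 0–21. Ear thickness measured by digital micrometer. Edema is the difference between naive and inflamed ear thickness. Inhibition calculated relative to the control group.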

Mus musculus [3] = species: Mus musculus; experiment: Antihypersensitivity activity against TNCB-induced contact hypersensitivity in BALB/c mouse ear assessed as decreased COX2 expression at 0.5 mg/ear after at 72 hrs by Western blotting relative to control; format: functional
Mus musculus [4] = species: Mus musculus; experiment: Antihypersensitivity activity against TNCB-induced contact hypersensitivity in BALB/c mouse ear assessed as decrease TNFalpha levels at 0.5 mg/ear measured at 24 hrs by ELISA relative to control; format: functional
Procedure, shortened: (§3)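 Acute CHS: female BALB/c mice challenged with 1% TNCB (10 μL/ear). Topical treatment at 30 min, 24 h and 48 h: compounds 0.5 mg/ear, dexamethasone 0.025 mg/ear. Ears collected at 24 and 72 h and homogenized. Cytokines measured by ELISA in triplicate and expressed as pg/mL. n ≥4 animals; Dunnett's test versus control.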

Mus musculus [5] = species: Mus musculus; experiment: Antihypersensitivity activity against TNCB-induced contact hypersensitivity in BALB/c mouse ear assessed as decreased COX2 expression at 0.5 mg/ear after at 24 hrs by Western blotting relative to control; format: functional
RAW264.7 [6] = experiment: Antiinflammatory activity in mouse RAW264.7 cells assessed as inhibition of LPS-induced MMP9 expression at 25 uM by Western blotting relative to control; format: functional
Procedure, shortened: (§4)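 RAW 264.7 cells were plated at 2×10^5 cells/mL and switched to DMEM with 0.5% FBS when subconfluent. They were pretreated 1 h with compound (25, 50, 100 μM) or PBS vehicle, then given LPS 1 μg/mL. Cells were lysed after 24 h. MMP-9 was measured by Western blot, normalized to β-actin, with % inhibition versus control. Three experiments.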

Mus musculus [7] = species: Mus musculus; experiment: Antihypersensitivity activity against TNCB-induced contact hypersensitivity in BALB/c mouse ear assessed as decrease IL2 levels at 0.5 mg/ear measured after 72 hrs by ELISA relative to 24 hrs; format: functional; procedure, shortened: as §3
[8] = Inhibition of NF-kappaB activation
RAW264.7 [9] = experiment: Antiinflammatory activity in mouse RAW264.7 cells assessed as inhibition of LPS-induced MMP9 expression at 50 uM by Western blotting relative to control; format: functional; procedure, shortened: as §4
Mus musculus [10] = species: Mus musculus; experiment: Antihypersensitivity activity against TNCB-induced acute contact hypersensitivity in BALB/c mouse ear assessed as inhibition of neutrophil infiltration by measuring MPO activity at 0.5 mg/ear measured after 22 days of repeated application of TNCB relative to control; format: functional
Procedure, shortened: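 Repeated-challenge protocol in BALB/c mice: sensitized with 10 μL 0.3% TNCB in acetone on both inner ears at day −7, then 0.3% TNCB three times weekly over days 0–21. Ears were excised on day 22 and homogenized in 0.5% HTAB phosphate buffer. MPO was read by TMB/H2O2, 3 min at 37 °C, A630. n ≥5 ear samples.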

RAW264.7 [11] = experiment: Antiinflammatory activity in mouse RAW264.7 cells assessed as inhibition of LPS-induced MMP9 expression by Western blotting; format: functional, cell-based; procedure, shortened: as §4
Mus musculus [12] = species: Mus musculus; experiment: Antihypersensitivity activity against TNCB-induced contact hypersensitivity in BALB/c mouse ear assessed as decrease IL1-beta levels at 0.5 mg/ear measured at 24 hrs by ELISA relative to control; format: functional; procedure, shortened: as §3
RAW264.7 [13] = experiment: Antiinflammatory activity in mouse RAW264.7 cells assessed as inhibition of LPS-induced MMP9 expression at 100 uM by Western blotting relative to control; format: functional; procedure, shortened: as §4
Mus musculus [14] = species: Mus musculus; experiment: Antihypersensitivity activity against TNCB-induced contact hypersensitivity in BALB/c mouse ear assessed as inhibition of MMP9 production at 0.5 mg/ear measured at 24 hrs by Western blot analysis relative to control; format: functional
Mus musculus [15] = experiment: Antihypersensitivity against TNCB-induced contact hypersensitivity in BALB/c mouse ear assessed as inhibition of edema at 0.5 mg/ear applied […] after 30 mins, 24 hrs and 48 hrs of TNCB challenge measured after 24 hrs relative to control; format: functional
Procedure, shortened: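 Female BALB/c mice (7–9 weeks) challenged on each ear with 10 μL 1% TNCB in acetone six days after sensitization. Compounds given at 0.5 mg/ear in EtOH–H2O 8:2 at 30 min, 24 h and 48 h. Ear thickness measured by micrometer at 24 and 72 h. Edema is inflamed minus naive thickness; inhibition versus control. Dunnett's test.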

Mus musculus [16] = species: Mus musculus; experiment: Antihypersensitivity activity against TNCB-induced contact hypersensitivity in BALB/c mouse ear assessed as decrease IL4 levels at 0.5 mg/ear measured after 24 to 72 hrs by ELISA; format: functional, organism-based; procedure, shortened: as §3
Mus musculus [17] = species: Mus musculus; experiment: Antihypersensitivity activity against TNCB-induced contact hypersensitivity in BALB/c mouse ear assessed as inhibition of MMP9 production at 0.025 mg/ear measured at 24 hrs by ELISA relative to control
Mus musculus [18] = species: Mus musculus; experiment: Antihypersensitivity activity against TNCB-induced contact hypersensitivity in BALB/c mouse ear assessed as decreased COX2 expression at 0.025 mg/ear after at 72 hrs by Western blotting relative to control; format: functional
Mus musculus [19] = experiment: Antihypersensitivity against TNCB-induced contact hypersensitivity in BALB/c mouse ear assessed as inhibition of edema at 0.025 mg/ear applied […] after 30 mins, 24 hrs and 48 hrs of TNCB challenge measured after 24 hrs relative to control; format: functional
Procedure, shortened: (§5)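 Female BALB/c mice, 7–9 weeks old, were challenged with 10 μL 1% TNCB in acetone per ear. Dexamethasone (20 μL, in acetone) was applied topically to both ears at 30 min, 24 h and 48 h after challenge. Thickness was taken by digital micrometer at 24 h or 72 h; edema is inflamed minus naive ear, with inhibition relative to control. Reported as mean ± SEM, ≥6 animals, Dunnett's test.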

Mus musculus [20] = experiment: Antihypersensitivity activity against TNCB-induced atopic dermatitis in BALB/c mouse ear assessed as inhibition of ear thickness at 0.025 mg/ear applied topically three times per week 30 min TNCB post challenge measured up to 25 days; format: functional, organism-based; conditions: in the assay text read “up to 21 days” for “up to 25 days”; procedure, shortened: as §2
Mus musculus [21] = species: Mus musculus; experiment: Antihypersensitivity activity against TNCB-induced contact hypersensitivity in BALB/c mouse ear assessed as inhibition of MMP9 production at 0.025 mg/ear measured at 72 hrs by Western blot analysis relative to control; format: functional
Mus musculus [22] = species: Mus musculus; experiment: Antihypersensitivity activity against TNCB-induced acute contact hypersensitivity in BALB/c mouse ear assessed as inhibition of neutrophil infiltration by measuring MPO activity at 0.025 mg/ear measured after 24 to 72 hrs relative to control; format: functional; procedure, shortened: as §1
Mus musculus [23] = species: Mus musculus; experiment: Antihypersensitivity activity against TNCB-induced contact hypersensitivity in BALB/c mouse ear assessed as decreased COX2 expression at 0.025 mg/ear after at 24 hrs by Western blotting relative to control; format: functional
Mus musculus [24] = species: Mus musculus; experiment: Antihypersensitivity activity against TNCB-induced contact hypersensitivity in BALB/c mouse ear assessed as decrease cytokines levels at 0.025 mg/ear measured at 24 hrs by ELISA relative to control; format: functional; procedure, shortened: as §3
Mus musculus [25] = species: Mus musculus; experiment: Antihypersensitivity activity against TNCB-induced acute contact hypersensitivity in BALB/c mouse ear assessed as inhibition of neutrophil infiltration by measuring MPO activity at 0.025 mg/ear measured after 22 days of repeated application of TNCB relative to control; format: functional
Procedure, shortened: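 Female BALB/c mice were sensitized with 10 μL 0.3% TNCB in acetone on both inner ear surfaces, then painted with 0.3% TNCB three times weekly through days 0–21. On day 22 ears were homogenized in 50 mM PBS with 0.5% HTAB. Supernatant was read with H2O2 and tetramethylbenzidine, 3 min at 37 °C, acid-stopped, A630. Reported as mean ± SEM of ≥5 ear samples.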

Mus musculus [26] = experiment: Antihypersensitivity against TNCB-induced contact hypersensitivity in BALB/c mouse ear assessed as inhibition of edema at 0.025 mg/ear applied […] after 30 mins, 24 hrs and 48 hrs of TNCB challenge measured after 72 hrs relative to control; format: functional; procedure, shortened: as §5

O=C(/C=C/c1ccc(O)c(O)c1)O[C@@H]1C[C@](O)(C(=O)O)C[C@@H](OC(=O)/C=C/c2ccc(O)c(O)c2)[C@H]1O (relative stereo)
inhibition (INH) (Mus musculus [1]): 20% | inhibition (INH) (Mus musculus [2]): > 40% | inhibition (INH) (Mus musculus [3]): 20% | inhibition (INH) (Mus musculus [4]): 53% | inhibition (INH) (Mus musculus [5]): 44% | inhibition at 25 µM (RAW264.7 [6]): 20% | fold change (FC) (Mus musculus [7]): 2 | inhibition [8]: Active | inhibition at 50 µM (RAW264.7 [9]): 42% | inhibition (INH) (Mus musculus [10]): 44% | inhibition (RAW264.7 [11]): Dose-dependent effect | inhibition (INH) (Mus musculus [12]): >50% | inhibition at 100 µM (RAW264.7 [13]): 97% | inhibition (INH) (Mus musculus [14]): 66% | inhibition (INH) (Mus musculus [15]): 50% | inhibition (Mus musculus [16]): inactive

C[C@@H]1C[C@H]2[C@@H]3CCC4=CC(=O)C=C[C@]4(C)[C@@]3(F)[C@@H](O)C[C@]2(C)[C@@]1(O)C(=O)CO [DEXAMETHASONE]
inhibition (INH) (Mus musculus [17]): 81% | inhibition (INH) (Mus musculus [18]): 43% | inhibition (INH) (Mus musculus [19]): 78% | inhibition (Mus musculus [20]): Active | inhibition (INH) (Mus musculus [21]): 69% | inhibition (INH) (Mus musculus [22]): 65% | inhibition (INH) (Mus musculus [23]): 48% | inhibition (INH) (Mus musculus [24]): 50% | inhibition (INH) (Mus musculus [25]): 78% | inhibition (INH) (Mus musculus [26]): 83%

O=C(O[C@@H]1Cc2c(O)cc(O)cc2O[C@@H]1c1cc(O)c(O)c(O)c1)c1cc(O)c(O)c(O)c1 [EPIGALOCATECHIN GALLATE]
inhibition at 25 µM (RAW264.7 [6]): 70% | inhibition at 50 µM (RAW264.7 [9]): 75% | inhibition at 100 µM (RAW264.7 [13]): 90%
